Source: ChEMBL document CHEMBL4513216, “Probing the Open Global Health Chemical Diversity Library for Multistage-Active Starting Points for Next-Generation Antimalarials” (ACS Infect Dis, 2020)

Assay: Toxicity liver stage against HepG2, at 10uM
Type: cell-based
Set-up: test concentration 10 uM, cell line HepG2-A16-CD81EGFP
Settings: human, HepG2-A16-CD81EGFP cells; read-out: INHIBITION
Outline: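 Uninfected HepG2-A16-CD81EGFP cells, 3 × 10^3 per well, 1536-well, plated on prespotted compound at 10 μM final, parasite-free screening media added to match infected plates; puromycin 10 μM positive, DMSO 0.5% negative; run in parallel with 48 h PbLuc assay at 37 °C, 5% CO2; viability by CellTiter-Glo luminescence, normalized to controls.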

| SMILES | cytotoxicity at 10 µM |
| --- | --- |
| O=c1c2c(ncn1CCO)nc1n2CCC1 | -11.3% |
| COCCN(CC1CCCN(C2Cc3ccccc3C2)C1)C(=O)CSC (stereo unspecified) | -1.66% |
| Cc1ccccc1C(O)c1ccncc1 (stereo unspecified) | -4.84% |
| COCc1cc(CC2(NC3CCCCC3)COC2)no1 | 0.66% |
| Cc1ccc(-c2noc(C(C)NS(C)(=O)=O)n2)cc1 (stereo unspecified) | -9.24% |
| CC(C)CCNC(=O)c1ccc2c(=O)n(-c3ccccc3)cnc2c1 | -4.65% |
| Cn1cc(NC(=O)CNC(=O)N2CCN(c3cccc(Cl)c3)CC2)cn1 | 2.93% |
| O=C(COc1coc(CN2CCOCC2)cc1=O)Nc1ccc(Cl)cc1 | -6.51% |
| Cc1ccc(C)c(C(=O)NCC(c2cccn2C)N2CCCCCC2)c1 (stereo unspecified) | 5.64% |
| O=C(NCC(F)(F)F)C1CN(C(=O)c2cnccn2)C1 | 2.24% |
| c1cncc(COCC2CN(Cc3ccco3)Cc3ccnn3C2)c1 (stereo unspecified) | -14.4% |
| CO[C@H]1CCN(c2ccc(C)nn2)[C@H]1Cc1cnn(C)c1 | -12.7% |
| CSc1ncn(-c2nc(NC3CC3)nc(N(C)C)n2)n1 | -6.75% |
| CCOCCCNC(=O)c1nn(CC)cc1Br | 1.77% |
| Cc1nc(NCc2cccnc2)c2c(n1)c(C)nn2C | -3.42% |
| CN(C)c1ccc(C2CCN(c3cnccn3)CC2)nc1 | -11.2% |
| O=C(c1cc(C2CC2)on1)N1C[C@H]2CC[C@](O)(c3ccc(F)cc3)[C@H]2C1 | 3.94% |
| CN(C)Cc1cnc(C2CCN(C(=O)c3cc(F)cc(F)c3)C2)[nH]1 (stereo unspecified) | 2.5% |
| Cn1c(=O)[nH]c(=O)c2c1nc1n2CC(c2ccc(Br)cc2)O1 (stereo unspecified) | -1.41% |

| SMILES | cytotoxicity at 10 µM |
| --- | --- |
| CC(C)(C)NC(=O)N1CCC(NC(=O)Cc2cccnc2)CC1 | 0.355% |
| Cc1ccc2nc(CN(C)Cc3ccc(C)o3)cc(=O)n2c1 | -3.02% |
| Cc1ccc(C(=O)NS(=O)(=O)Cc2ccccc2)cc1S(C)(=O)=O | 3.09% |
| CS(=O)(=O)c1cc(NC(=O)COc2ccccc2F)cc(C(=O)O)c1 | -9.24% |
| Cc1nnc2n1CC(CNCc1nc(-c3cccs3)no1)CC2 (stereo unspecified) | 10.1% |
| CC1(C)CN(C(=O)CCc2nc(-c3ccncc3)no2)CCO1 | -3.16% |
| COc1ccccc1CNCCc1cccc(C(N)=O)c1 | 3.65% |
| COc1ccc(C(O)CNC(=O)Cn2ccc(=O)n(C)c2=O)cc1 (stereo unspecified) | 6.45% |
| CCOc1cc(CNc2cc(-c3nc(C)no3)ccn2)ccc1OC | 1.74% |
| COCCNC(=O)c1ccc(NCc2c(C)noc2C)cc1Cl | 0.678% |
| CC(NC(=O)CSCC(N)=O)c1ccc(Oc2ccccc2)cc1 (stereo unspecified) | 2.98% |
| Cc1cc(C(=O)NCC(O)c2ccc(Cl)s2)c(C)o1 (stereo unspecified) | -6.82% |
| O=C(Cc1ccccc1Br)NCC(=O)Nc1cn[nH]c1 | 7.44% |
| CC(C(=O)NCc1ccco1)N1CCN(Cc2nccn2C)CC1 (stereo unspecified) | 7.73% |
| CN(Cc1ccc(C(N)=O)cc1)c1ccc(C(F)(F)F)cn1 | 7.98% |
| O=C(c1ccc(OCC2CC2)cc1)N1CCOCC1c1ncon1 (stereo unspecified) | 1.79% |
| CCc1nc2n(n1)CC(Nc1ccnc(-c3ccccc3)n1)CC2 (stereo unspecified) | -11.7% |
| CC(O)(CNS(=O)(=O)Cc1ccon1)c1ccsc1 (stereo unspecified) | 2.76% |
| CC(C)C(C)NC(=O)Nc1cccc2c1CCN(S(C)(=O)=O)C2 (stereo unspecified) | -11.3% |

| SMILES | cytotoxicity at 10 µM |
| --- | --- |
| CC(=O)N1CCN(CCNS(=O)(=O)c2cccc(F)c2)CC1 | 6.99% |
| COc1ccc2cccc(CC(=O)NCCc3n[nH]c(=O)[nH]3)c2c1 | -3.59% |
| Cn1ccnc1SCC(=O)NCCC1CCCO1 (stereo unspecified) | -2.49% |
| O=C(c1c[nH]c2ncccc12)N(Cc1ccco1)C1CCCC1 | 2.07% |
| CC(C)c1nnc(NC(=O)N2CCN(C)CC2c2ccccc2)s1 (stereo unspecified) | -11.6% |
| O=C(Nc1cccn(CC(F)(F)F)c1=O)c1ccc(F)cc1 | 14.3% |
| CCn1c(C)cc(-c2csc(Cn3ccc(=O)[nH]c3=O)n2)c1C | 10.2% |
| N#CC(NC(=O)CCC1CCC1)c1cnn(-c2ccccc2)c1 (stereo unspecified) | -2.65% |
| Cc1nc(-c2ccc(Cl)s2)sc1C(=O)N(C)CC(N)=O | -7.08% |
| Cc1nc(S(=O)(=O)CCn2cccn2)n(CC2CCCO2)c1C (stereo unspecified) | -4.34% |
| COCC(O)CN(C)C(=O)NC1CCN(S(C)(=O)=O)CC1 (stereo unspecified) | -0.778% |
| c1cc(CN2CCCCC2)cc(NCc2cc[nH]n2)c1 | -6.05% |
| CC(=O)c1cccc(NC(=O)CN2CCCCC2C2OCCO2)c1 (stereo unspecified) | -10.5% |
| O=C(C1SCCc2sccc21)N1CCN(CCO)CC1 (stereo unspecified) | -19.8% |
| CCCn1nc2c(cc1=O)CN(Cc1nc(CCOC)no1)CC2 | -2.7% |
| CSc1ccc(NS(=O)(=O)c2cnn(C)c2)cn1 | -4.69% |
| CSCCC(=O)N1CCCC1c1ccsc1 (stereo unspecified) | -20.3% |
| CCCc1n[nH]c(C2CN(C(=O)CCCn3cccn3)CCO2)n1 (stereo unspecified) | -7.87% |
